Measured values reported in ChEMBL document CHEMBL4680084, “New β-Lactam Derivatives Modulate Cell Adhesion and Signaling Mediated by RGD-Binding and Leukocyte Integrins” (J Med Chem, 2016).
Numbered stars: 1 amine (or outer) side, 2 acyl side, 3 side chain; on linkers, the order of the positions; unused ones are H or OH. Square brackets hold non-standard residues; d marks the D form. Peptide text beside a SMILES is read from it. * marks the point of attachment. X1 = O=C(Cc1ccc(N[*:1])cc1)[*:2]; NH(2-Me-phenyl) = Cc1ccccc1N*; CO = O=C([*:1])[*:2]

Assays:
SK-MEL-24 = experiment: Toxicity in human SK-MEL-24 cells assessed as induction of cell necrosis and/or apoptosis incubated for 3 hrs by annexin V-PE and 7-AAD staining based by flow cytometry; conditions: sk-mel-24, 3 h
Summary of the method: (§1)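 After 3 h incubation, cells resuspended in complete medium and stained with annexin V-PE/7-AAD reagent for 20 min at room temperature in the dark. Flow cytometry sorted cells into viable, early apoptotic and late apoptotic/necrotic populations.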

MCF7 = experiment: Toxicity in human MCF7 cells assessed as induction of cell necrosis and/or apoptosis incubated for 3 hrs by annexin V-PE and 7-AAD staining based by flow cytometry; conditions: mcf7, 3 h; summary of the method: as §1
HT-29 = experiment: Toxicity in human HT-29 cells assessed as induction of cell necrosis and/or apoptosis incubated for 3 hrs by annexin V-PE and 7-AAD staining based by flow cytometry; conditions: ht-29, 3 h; summary of the method: as §1
K562 = experiment: Toxicity in human K562 cells assessed as induction of cell necrosis and/or apoptosis incubated for 3 hrs by annexin V-PE and 7-AAD staining based by flow cytometry; conditions: k562, 3 h; summary of the method: as §1
HEL = experiment: Toxicity in human HEL cells assessed as induction of cell necrosis and/or apoptosis incubated for 3 hrs by annexin V-PE and 7-AAD staining based by flow cytometry; summary of the method: as §1
[1] = biological target: T1, Integrin alpha-L/beta-2 (LFA-1) (Homo sapiens, UniProt P05107+P20701); experiment: Antagonist activity at alphaLbeta2 in human Jurkat E6.1 cells assessed as reduction in cell adhesion to ICAM1 pre-incubated for 30 mins before ICAM1 and further incubated for 30 mins by […]; assay type: cell-based
Summary of the method: (§2)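 Jurkat E6.1 cells labelled with CellTracker green CMFDA (12.5 µM, 30 min, 37 °C), washed, then pre-incubated 30 min at 37 °C with compound or methanol. Plated at 500,000/well on VCAM-1 (α4β1) or ICAM-1 (αLβ2) coated wells (5 µg/mL) for 30 min at 37 °C. Cells lysed in 0.5% Triton X-100; fluorescence read Ex485/Em535. Quadruplicate, at least three repeats.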

[2] = biological target: T2, Integrin alpha-IIb/beta-3 (Homo sapiens, UniProt P05106+P08514); experiment: Inhibition of fibrinogen binding to alpha2bbeta3 isolated from human HEL cells incubated for 1 hr by […] competitive solid-phase binding assay
Integrin alpha-5/beta-1 [3] = biological target: T3, Integrin alpha-5/beta-1 (Homo sapiens, UniProt P05556+P08648); experiment: Inhibition of fibronectin binding to alpha5beta1 isolated from human K562 cells incubated for 1 hr by […] competitive solid-phase binding assay; assay type: tissue-based
Summary of the method: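 Plates coated overnight at 4 °C in carbonate buffer pH 9.6 with fibronectin 0.5 µg/mL (αvβ3, αvβ6, α5β1), fibrinogen 10 µg/mL (αIIbβ3, αvβ5) or ICAM-1 (αLβ2). Blocked 1 h in buffer containing Ca/Mg/Mn 1 mM each and 1% BSA. Purified integrin (3–10 µg/mL) incubated with compound (10⁻⁴–10⁻¹⁰ M) 1 h at room temperature. Bound integrin detected with primary antibody then AlexaFluor488 secondary, Ex485/Em535. Duplicate, at least three repeats.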

Integrin alpha-V/beta-3 [4] = biological target: T4, Integrin alpha-V/beta-3 (Homo sapiens, UniProt P05106+P06756); experiment: Antagonist activity at alphaVbeta3 in human SK-MEL-24 cells assessed as reduction in cell adhesion to fibronectin pre-incubated for 30 mins before fibronectin and further incubated for 1 hr by nitrophenyl-N-acetyl-beta-D-glucosaminide substrate based chromogenic assay
Summary of the method: (§3)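 Compound or methanol vehicle pre-incubated with cells for 30 min at room temperature. Cells then plated on wells coated overnight at 4 °C with fibronectin 10 µg/mL (SK-MEL-24, K562, HT-29) or fibrinogen 10 µg/mL (MCF7, HEL). Seeding was 50,000 cells/well, or 100000 for HEL. Adhesion ran 1 h at room temperature. Wells washed with 1% BSA/PBS. Quadruplicate, at least three repeats.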

Integrin alpha-V/beta-5 [5] = biological target: T5, Integrin alpha-V/beta-5 (Homo sapiens, UniProt P06756+P18084); experiment: Agonist activity at alphaVbeta5 in human MCF7 cells assessed as increase in cell adhesion to fibrinogen pre-incubated for 30 mins before fibrinogen and further incubated for 1 hr by nitrophenyl-N-acetyl-beta-D-glucosaminide substrate based chromogenic assay
Summary of the method: as §3, with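 “BSA/PBS. Adherent cells read by hexosaminidase substrate, absorbance 405 nm.” for “BSA/PBS.”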

Integrin alpha-V/beta-6 [6] = biological target: T6, Integrin alpha-V/beta-6 (Homo sapiens, UniProt P06756+P18564); experiment: Agonist activity at alphaVbeta6 in human HT-29 cells assessed as increase in cell adhesion to fibronectin pre-incubated for 30 mins before fibronectin and further incubated for 1 hr by nitrophenyl-N-acetyl-beta-D-glucosaminide substrate based chromogenic assay
Summary of the method: as §3, with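 “BSA/PBS. Adherent cells read by hexosaminidase substrate, absorbance 405 nm.” for “BSA/PBS.”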

Integrin alpha-V/beta-6 [7] = biological target: T6, Integrin alpha-V/beta-6; experiment: Antagonist activity at alphaVbeta6 in human HT-29 cells assessed as reduction in cell adhesion to fibronectin pre-incubated for 30 mins before fibronectin and further incubated for 1 hr by nitrophenyl-N-acetyl-beta-D-glucosaminide substrate based chromogenic assay; summary of the method: as §3
Integrin alpha-5/beta-1 [8] = biological target: T3, Integrin alpha-5/beta-1; experiment: Agonist activity at alpha5beta1 in human K562 cells assessed as increase in cell adhesion to fibronectin pre-incubated for 30 mins before fibronectin and further incubated for 1 hr by nitrophenyl-N-acetyl-beta-D-glucosaminide substrate based chromogenic assay
Summary of the method: as §3, with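 “BSA/PBS. Adherent cells read by hexosaminidase substrate, absorbance 405 nm.” for “BSA/PBS.”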

Integrin alpha-4/beta-1 [9] = biological target: T7, Integrin alpha-4/beta-1 (Homo sapiens, UniProt P05556+P13612); experiment: Agonist activity at alpha4beta1 in human Jurkat E6.1 cells assessed as increase in cell adhesion to VCAM1 pre-incubated for 30 mins before VCAM1 and further incubated for 30 mins by […]; assay type: cell-based; summary of the method: as §2
[10] = biological target: T2, Integrin alpha-IIb/beta-3; experiment: Agonist activity at alpha2bbeta3 in human HEL cells assessed as increase in cell adhesion to fibrinogen pre-incubated for 30 mins before fibrinogen and further incubated for 1 hr by nitrophenyl-N-acetyl-beta-D-glucosaminide substrate based chromogenic assay; summary of the method: as §3
Integrin alpha-4/beta-1 [11] = biological target: T7, Integrin alpha-4/beta-1; experiment: Antagonist activity at alpha4beta1 in human Jurkat E6.1 cells assessed as reduction in cell adhesion to VCAM1 pre-incubated for 30 mins before VCAM1 and further incubated for 30 mins by […]; assay type: cell-based
Integrin alpha-V/beta-3 [12] = biological target: T4, Integrin alpha-V/beta-3; experiment: Inhibition of fibronectin binding to human recombinant alphaVbeta3 expressed in HEK293 cells incubated for 1 hr by […] competitive solid-phase binding assay; assay type: cell-based
Integrin alpha-V/beta-5 [13] = biological target: T5, Integrin alpha-V/beta-5; experiment: Inhibition of fibrinogen binding to alphaVbeta5 isolated form human mCf7 cells incubated for 1 hr by […] competitive solid-phase binding assay
Integrin alpha-V/beta-6 [14] = biological target: T6, Integrin alpha-V/beta-6; experiment: Inhibition of fibronectin binding to alphaVbeta6 isolated form human HT-29 cells incubated for 1 hr by […] competitive solid-phase binding assay; assay type: tissue-based
Integrin alpha-4/beta-1 [15] = biological target: T7, Integrin alpha-4/beta-1; experiment: Inhibition of fibronectin binding to […] isolated from human Jurkat E6.1 cells incubated for 1 hr by scintillation-proximity assay based competitive solid-phase binding assay; assay type: tissue-based
Integrin alpha-V/beta-3 [16] = biological target: T4, Integrin alpha-V/beta-3; experiment: Agonist activity at alphaVbeta3 in human SK-MEL-24 cells assessed as increase in cell adhesion to fibronectin pre-incubated for 30 mins before fibronectin and further incubated for 1 hr by nitrophenyl-N-acetyl-beta-D-glucosaminide substrate based chromogenic assay
Summary of the method: as §3, with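 “BSA/PBS. Adherent cells read by hexosaminidase substrate, absorbance 405 nm.” for “BSA/PBS.”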

Integrin alpha-V/beta-5 [17] = biological target: T5, Integrin alpha-V/beta-5; experiment: Antagonist activity at alphaVbeta5 in human MCF7 cells assessed as reduction in cell adhesion to fibrinogen pre-incubated for 30 mins before fibrinogen and further incubated for 1 hr by nitrophenyl-N-acetyl-beta-D-glucosaminide substrate based chromogenic assay; summary of the method: as §3
Integrin alpha-5/beta-1 [18] = biological target: T3, Integrin alpha-5/beta-1; experiment: Antagonist activity at alpha5beta1 in human K562 cells assessed as reduction in cell adhesion to fibronectin pre-incubated for 30 mins before fibronectin and further incubated for 1 hr by nitrophenyl-N-acetyl-beta-D-glucosaminide substrate based chromogenic assay
Summary of the method: as §3, with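 “BSA/PBS. Adherent cells read by hexosaminidase substrate, absorbance 405 nm.” for “BSA/PBS.”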

[19] = biological target: T2, Integrin alpha-IIb/beta-3; experiment: Antagonist activity at alpha2bbeta3 in human HEL cells assessed as reduction in cell adhesion to fibrinogen pre-incubated for 30 mins before fibrinogen and further incubated for 1 hr by nitrophenyl-N-acetyl-beta-D-glucosaminide substrate based chromogenic assay; summary of the method: as §3
[20] = biological target: T1, Integrin alpha-L/beta-2 (LFA-1); experiment: Agonist activity at alphaLbeta2 in human Jurkat E6.1 cells assessed as increase in cell adhesion to ICAM1 pre-incubated for 30 mins before ICAM1 and further incubated for 30 mins by […]; assay type: cell-based; summary of the method: as §2

Molecule	IC50 [1]	IC50 (Integrin alpha-V/beta-3 [4])	EC50 (Integrin alpha-V/beta-6 [6])	IC50 (Integrin alpha-V/beta-6 [7])	EC50 [10]	IC50 (Integrin alpha-V/beta-5 [17])	IC50 (Integrin alpha-5/beta-1 [18])	IC50 [19]	Activity (SK-MEL-24)	Activity (MCF7)	Activity (HT-29)	Activity (K562)	Activity (HEL)	EC50 (Integrin alpha-V/beta-5 [5])	EC50 (Integrin alpha-4/beta-1 [9])	IC50 (Integrin alpha-4/beta-1 [11])	EC50 (Integrin alpha-V/beta-3 [16])	EC50 [20]	further results
O=C(O)CC1CC(=O)N1C(=O)NCc1ccccc1 (stereo not drawn)	> 5 µM	> 5 µM	> 5 µM	> 5 µM	> 5 µM	> 5 µM	0.417 µM	> 5 µM	Non-Toxic	Non-Toxic	Non-Toxic	Non-Toxic	Non-Toxic	> 5 µM	> 5 µM	> 5 µM	> 5 µM	> 5 µM	
NCc1ccc(NC(=O)N2C(=O)C[C@H]2C(=O)O)cc1.O=C(O)C(F)(F)F	> 5 µM	> 5 µM	> 5 µM	> 5 µM	> 5 µM	> 5 µM		> 5 µM	Non-Toxic	Non-Toxic	Non-Toxic	Non-Toxic	Non-Toxic	> 5 µM	> 5 µM	> 5 µM	> 5 µM	> 5 µM	
H-GRGDTP-OH		0.925 µM	> 5 µM	> 5 µM	> 5 µM	0.0342 µM	0.00062 µM	> 5 µM	Non-Toxic	Non-Toxic	Non-Toxic	Non-Toxic	Non-Toxic						
Nc1ccc(CNC(=O)N2C(=O)CC2CC(=O)NCCC(=O)O)cc1.O=C(O)C(F)(F)F (stereo not drawn)	> 5 µM	> 5 µM	> 5 µM	> 5 µM	> 5 µM	> 5 µM	1.05 µM	> 5 µM	Non-Toxic	Non-Toxic	Non-Toxic	Non-Toxic	Non-Toxic	> 5 µM	> 5 µM	> 5 µM	> 5 µM	> 5 µM	
CCCCS(=O)(=O)N[C@@H](Cc1ccc(OCCCCC2CCNCC2)cc1)C(=O)O [TIROFIBAN]									Non-Toxic	Non-Toxic	Non-Toxic	Non-Toxic	Non-Toxic						
CC(C)[C@@H]1NC(=O)[C@@H](Cc2ccccc2)NC(=O)[C@H](CC(=O)O)NC(=O)CNC(=O)[C@H](CCCN=C(N)N)NC1=O [CYCLORGDFV]									Non-Toxic	Non-Toxic	Non-Toxic	Non-Toxic	Non-Toxic						

More lines, main results first:

IC50 [1]	IC50 (Integrin alpha-V/beta-3 [4])	EC50 (Integrin alpha-V/beta-6 [6])	IC50 (Integrin alpha-V/beta-6 [7])	EC50 [10]	IC50 (Integrin alpha-V/beta-5 [17])	IC50 (Integrin alpha-5/beta-1 [18])	IC50 [19]	Molecule	Activity (SK-MEL-24)	Activity (MCF7)	Activity (HT-29)	Activity (K562)	Activity (HEL)	EC50 (Integrin alpha-V/beta-5 [5])	EC50 (Integrin alpha-4/beta-1 [9])	IC50 (Integrin alpha-4/beta-1 [11])	EC50 (Integrin alpha-V/beta-3 [16])	EC50 [20]	further results
0.00084 µM								Cc1ccccc1NC(=O)Nc1ccc(CC(=O)N[C@@H](CC(C)C)C(=O)N[C@@H](CC(=O)O)C(=O)N[C@H](C(=O)N2CCC[C@H]2C(=O)O)C(C)C)cc1 ({NH(2-Me-phenyl)-CO}-[X1]LDVP-OH)	Non-Toxic	Non-Toxic	Non-Toxic	Non-Toxic	Non-Toxic						
1.63 µM	0.0409 µM	> 5 µM	> 5 µM	0.311 µM				O=C(O)CC1CC(=O)N1 (stereo not drawn)	Non-Toxic	Non-Toxic	Non-Toxic	Non-Toxic	Non-Toxic	0.376 µM	> 5 µM	> 5 µM			IC50 [2]: 0.265 µM; IC50 (Integrin alpha-5/beta-1 [3]): > 1 µM; EC50 (Integrin alpha-5/beta-1 [8]): 1.03 µM; IC50 (Integrin alpha-V/beta-3 [12]): 0.0019 µM; IC50 (Integrin alpha-V/beta-5 [13]): 0.0024 µM; IC50 (Integrin alpha-V/beta-6 [14]): > 1 µM; IC50 (Integrin alpha-4/beta-1 [15]): > 1 µM
		> 5 µM	> 5 µM	> 5 µM	2.28 µM	> 5 µM	> 5 µM	Ac-DRLDS-OH	Non-Toxic	Non-Toxic	Non-Toxic	Non-Toxic	Non-Toxic						EC50 (Integrin alpha-5/beta-1 [8]): > 5 µM
